Test results reported in ChEMBL document CHEMBL1134639, “Conformationally restricted analogues of 1N,14N-bisethylhomospermine (BE-4-4-4): synthesis and growth inhibitory effects on human prostate cancer cells” (2001).

Legend:
Type in all cases: functional
LNCaP [1] = experiment: Inhibition of cell growth was determined in LNCaP cell line of Human prostate tumor using MTT assay, on day 6 after treatment; conditions: read-out: ID50 (the source's name)
Outline: (§1)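 MTT growth assay on human prostate tumour cells seeded in microtitre plates and incubated overnight at 37 °C in humidified 95% air/5% CO₂. Diluted drug stocks were added to the middle 8 columns, with buffer controls in the outer columns. Each concentration was run in quadruplicate. ID₅₀ is the concentration giving 50% growth inhibition on day 6 of treatment.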

PC-3 = experiment: Inhibition of cell growth was determined in PC-3 cell line of human prostate tumor using MTT assay, on day 6 after treatment; conditions: read-out: ID50 (the source's name); outline: as §1
DU-145 = experiment: Inhibition of cell growth was determined in DU145 cell line of human prostate tumor using MTT assay, on day 6 after treatment; conditions: read-out: ID50 (the source's name); outline: as §1
DuPro = experiment: Inhibition of cell growth was determined in DUPRO cell line of human prostate tumor using MTT assay, on day 6 after treatment; conditions: read-out: ID50 (the source's name); outline: as §1
LNCaP [2] = experiment: Inhibition of cell growth was determined in LNCaP cell line of human prostate tumor using MTT assay, on day 6 after treatment; conditions: 144 h, read-out: ID50 (the source's name); outline: as §1

| IC50 (LNCaP [1]; Homo sapiens, LNCaP, 144 h) | IC50 (PC-3; Homo sapiens, PC-3, 144 h) | IC50 (DU-145; Homo sapiens, DU-145, 144 h) | Structure (SMILES) | further results |
| --- | --- | --- | --- | --- |
| 2.2 µM |  |  | CCNCCCCNCC#CCNCCCCNCC | IC50 (DuPro; 144 h): 3.2 µM; IC50 (PC-3; PC-3, 144 h): > 31.2 µM |
| 0.17 µM | 1.4 µM | 0.02 µM | CCNCCCCNCC1CC1CNCCCCNCC (stereo in doubt; 7) |  |
|  | 4.7 µM | 0.021 µM | CCNCCCCNCC1CCC1CNCCCCNCC (stereo in doubt; 13) | IC50 (LNCaP [1]): 0.7 µM; IC50 (DuPro): 0.3 µM |
|  | 0.7 µM | 0.03 µM | CCNCCCCNCCCCNCCCCNCC [DIETHYLHOMOSPERMINE] | IC50 (LNCaP [2]): 0.1 µM; IC50 (DuPro; Homo sapiens, DuPro, 144 h): 0.2 µM |

More lines, now with the values behind:

| Structure (SMILES) | IC50 (LNCaP [1]; Homo sapiens, LNCaP, 144 h) | IC50 (PC-3; Homo sapiens, PC-3, 144 h) | IC50 (DU-145; Homo sapiens, DU-145, 144 h) | further results |
| --- | --- | --- | --- | --- |
| CCNC/C=C\CNC/C=C\CNCCCCNCC | 0.69 µM | > 31.2 µM |  |  |
| CCNCCCCNC/C=C/CNCCCCNCC | 0.497 µM |  | 0.22 µM |  |
| CCNC/C=C\CNCCCCNCCCCNCC | 0.21 µM |  |  |  |
| CCNCCCCNC/C=C\CNCCCCNCC | 0.065 µM | > 31.2 µM | 0.03 µM |  |
| CCNCCCCNCc1ccccc1CNCCCCNCC | > 31.2 µM | > 31.2 µM |  | IC50 (DuPro; Homo sapiens, DuPro, 144 h): > 31.2 µM |
| CCNC/C=C\CNCCCCNC/C=C\CNCC | 3 µM | 0.7 µM | 0.13 µM |  |
| CCNC/C=C\CNC/C=C\CNC/C=C\CNCC | 0.77 µM |  |  |  |
| CCNCCCCNCC1CC1CNCCCCNCC (stereo in doubt; 4) |  |  |  | IC50 (LNCaP [1]): 0.21 µM; IC50 (DU-145): 0.016 µM; IC50 (DuPro): 0.059 µM; IC50 (PC-3): 1.6 µM |
| CCNCCCCNCC1CCC1CNCCCCNCC (stereo in doubt; 10) |  |  |  | IC50 (LNCaP [1]): 0.21 µM; IC50 (DuPro): 0.08 µM |
